Laboratory results: ChEMBL document CHEMBL1142546 (J Med Chem, 2008)
Calls of active or inactive are those of the source. No cut-off for these calls is given here.

Tests used:
Homo sapiens [1] = species on record: Homo sapiens; assay: Inhibition of chymotrypsin-like activity of human 20S proteasome assessed as enzyme activity recovery 12 hrs after dialysis
[2] = Inhibition of chymotrypsin-like activity of yeast 20S proteasome; design: species or system Saccharomyces cerevisiae
Method in brief: (§1)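 Purified yeast 20S proteasome in 75 mM Tris-HCl pH 7.8 with 0.02% SDS. Serial compound dilutions were preincubated 5 min at 37 °C, then substrate was added: Suc-LLVY-AMC at 20 µM final (CT-L), Z-LLE-AMC (C-L), or Bz-VGR-AMC with SDS omitted (T-L). Cleaved AMC read at ex 390/em 460 nm.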

[3] = Inhibition of trypsin-like activity of yeast 20S proteasome; design: species or system Saccharomyces cerevisiae; method in brief: as §1
[4] = Inhibition of caspase-like activity of yeast 20S proteasome; design: species or system Saccharomyces cerevisiae; method in brief: as §1
[5] = Inhibition of chymotrypsin-like activity of human 20S proteasome
[6] = Inhibition of trypsin-like activity of human 20S proteasome
[7] = Inhibition of caspase-like activity of human 20S proteasome
Oryctolagus cuniculus [8] = species on record: Oryctolagus cuniculus; assay: Inhibition of chymotrypsin-like activity of rabbit 20S proteasome assessed as enzyme activity recovery 24 hrs after dialysis
Method in brief: (§2)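 Rabbit 20S proteasome (1.4 nM final) was incubated 1 h at ambient temperature with compound or DMSO (0.1% final) in 20 mM HEPES pH 7.3, 0.5 mM EDTA, 0.05% Triton X-100, 0.035% SDS (SDS omitted for T-L). Mixtures were dialysed (MWCO 12-14000) against assay buffer at ambient temperature. Samples taken at 0, 1, 2, 5, 24 h (some also 12 h) for site activity, normalised to DMSO controls.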

Oryctolagus cuniculus [9] = species on record: Oryctolagus cuniculus; assay: Inhibition of trypsin-like activity of rabbit 20S proteasome assessed as enzyme activity recovery 24 hrs after dialysis; method in brief: as §2
Oryctolagus cuniculus [10] = species on record: Oryctolagus cuniculus; assay: Inhibition of caspase-like activity of rabbit 20S proteasome assessed as enzyme activity recovery 24 hrs after dialysis; method in brief: as §2
Homo sapiens [11] = species on record: Homo sapiens; assay: Inhibition of trypsin-like activity of human 20S proteasome assessed as enzyme activity recovery 12 hrs after dialysis
Homo sapiens [12] = species on record: Homo sapiens; assay: Inhibition of caspase-like activity of human 20S proteasome assessed as enzyme activity recovery 12 hrs after dialysis
[13] = Inhibition of chymotrypsin-like activity of human 20S proteasome assessed as release of free AMC substrate by fluorimetry based kinetic assay
[14] = Inhibition of trypsin-like activity of human 20S proteasome assessed as release of free AMC substrate by fluorimetry based kinetic assay
[15] = Inhibition of caspase-like activity of human 20S proteasome assessed as release of free AMC substrate by fluorimetry based kinetic assay
Homo sapiens [16] = species on record: Homo sapiens; assay: Inhibition of chymotrypsin-like activity of human 20S proteasome assessed as inactivation rate by fluorimetry based kinetic assay
Homo sapiens [17] = species on record: Homo sapiens; assay: Inhibition of trypsin-like activity of human 20S proteasome assessed as inactivation rate by fluorimetry based kinetic assay
Homo sapiens [18] = species on record: Homo sapiens; assay: Inhibition of caspase-like activity of human 20S proteasome assessed as inactivation rate by fluorimetry based kinetic assay
[19] = Stability in 20 mM HEPES buffer assessed as beta-lactone hydrolysis rate at pH 7.3 at 37 degC
[20] = Inhibition of chymotrypsin-like activity of rabbit 20S proteasome; design: species or system Oryctolagus cuniculus
Method in brief: (§3)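 Purified rabbit muscle 20S proteasome at 1.4 nM final. T-L used the same buffer without SDS and Boc-LRR-AMC. Serial dilutions were preincubated 5 min at 37 °C. AMC fluorescence ex 390/em 460 nm.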

[21] = Inhibition of trypsin-like activity of rabbit 20S proteasome; design: species or system Oryctolagus cuniculus; method in brief: as §3
[22] = Inhibition of caspase-like activity of rabbit 20S proteasome; design: species or system Oryctolagus cuniculus; method in brief: as §3
Oryctolagus cuniculus [23] = species on record: Oryctolagus cuniculus; assay: Inhibition of chymotrypsin-like activity of rabbit 20S proteasome assessed as enzyme activity recovery 12 hrs after dialysis; method in brief: as §2
Oryctolagus cuniculus [24] = species on record: Oryctolagus cuniculus; assay: Inhibition of trypsin-like activity of rabbit 20S proteasome assessed as enzyme activity recovery 12 hrs after dialysis; method in brief: as §2
Oryctolagus cuniculus [25] = species on record: Oryctolagus cuniculus; assay: Inhibition of caspase-like activity of rabbit 20S proteasome assessed as enzyme activity recovery 12 hrs after dialysis; method in brief: as §2

With C[C@@]12OC(=O)[C@]1([C@@H](O)[C@@H]1C=CCCC1)NC(=O)[C@@H]2CCCl [MARIZOMIB] as the molecule, how does the Activity (Homo sapiens [1]) read?
Its Activity is “Active”.

And the IC50 [2]?
The IC50 was 2 nM.

And the IC50 [3]?
Its IC50 is 59 nM.

What about the IC50 [4] of the same molecule?
The IC50 was 2600 nM.

And the IC50 [5]?
Its IC50 is 3.5 nM.

And the IC50 [6]?
Its IC50 is 28 nM.

And the IC50 [7]?
Its IC50 is 430 nM.

And the Activity (Oryctolagus cuniculus [8])?
Its Activity is “Active”.

What about the Activity (Oryctolagus cuniculus [9]) of the same molecule?
Its Activity is “Active”.

What about the Activity (Oryctolagus cuniculus [10]) of the same molecule?
Its Activity is “Active”.

And the Activity (Homo sapiens [11])?
The Activity was “Active”.

And the Activity (Homo sapiens [12])?
Its Activity is “Active”.

What about the Ki [13] of the same molecule?
The Ki was 23 nM.

What about the Ki [14] of the same molecule?
The Ki was 97 nM.

What about the Ki [15] of the same molecule?
Its Ki is over 1000 nM.

And the Activity (Homo sapiens [16])?
The Activity was 0.01 s⁻¹.

What about the Activity (Homo sapiens [17]) of the same molecule?
Its Activity is 0.003 s⁻¹.

What about the Activity (Homo sapiens [18]) of the same molecule?
Its Activity is over 0.02 s⁻¹.

And the half-life [19]?
The half-life was 77 min.

Which IC50 [20] does the source give for C[C@H]1C(=O)N[C@@]2([C@@H](O)[C@@H]3C=CCCC3)C(=O)O[C@@]12C here?
The IC50 was 7.5 nM.

What about the IC50 [21] of the same molecule?
Its IC50 is 370 nM.

And the IC50 [22]?
Its IC50 is 460 nM.

What about the Activity (Oryctolagus cuniculus [23]) of the same molecule?
The Activity was “inactive”.

What about the half-life [19] of the same molecule?
The half-life was 95 min.

For C[C@@]12OC(=O)[C@@]1([C@@H](O)[C@@H]1C=CCCC1)NC(=O)[C@@H]2CCO [hydroxysalinosporamide A], which IC50 [20] is on record?
The IC50 was 14 nM.

What about the IC50 [21] of the same molecule?
Its IC50 is 1200 nM.

What about the IC50 [22] of the same molecule?
Its IC50 is 1200 nM.

What about the Activity (Oryctolagus cuniculus [23]) of the same molecule?
Its Activity is “inactive”.

And the half-life [19]?
The half-life was 85 min.

Which IC50 [21] does the source give for CC[C@H]1C(=O)N[C@@]2([C@@H](O)[C@@H]3C=CCCC3)C(=O)O[C@@]12C [SALINOSPORAMIDE B] here?
The IC50 was 610 nM.

And the IC50 [2]?
Its IC50 is 16 nM.

What about the IC50 [3] of the same molecule?
The IC50 was 1040 nM.

And the IC50 [4]?
The IC50 was over 20000 nM.

What about the Activity (Oryctolagus cuniculus [23]) of the same molecule?
Its Activity is “inactive”.

What about the Activity (Oryctolagus cuniculus [24]) of the same molecule?
Its Activity is “inactive”.

What about the Activity (Oryctolagus cuniculus [25]) of the same molecule?
Its Activity is “inactive”.

And the half-life [19]?
Its half-life is 190 min.

Which results are given for C[C@@]12OC(=O)[C@]1([C@@H](O)[C@@H]1C=CCCC1)NC(=O)[C@@H]2CCBr [BROMOSALINOSPORAMIDE]?
IC50 [20]: 2.6 nM; IC50 [21]: 14 nM; IC50 [22]: 290 nM; half-life [19]: 80 min

Which IC50 [20] does the source give for CCC[C@H]1C(=O)N[C@@]2([C@@H](O)[C@@H]3C=CCCC3)C(=O)O[C@@]12C here?
Its IC50 is 24 nM.

And the IC50 [21]?
Its IC50 is 1100 nM.

What about the IC50 [22] of the same molecule?
Its IC50 is 1200 nM.

And the Activity (Oryctolagus cuniculus [23])?
The Activity was “inactive”.

What about the half-life [19] of the same molecule?
Its half-life is 171 min.

With C[C@@]12OC(=O)[C@]1([C@@H](O)[C@@H]1C=CCCC1)NC(=O)[C@@H]2CCI [IODOSALINOSPORAMIDE] as the molecule, how does the IC50 [20] read?
The IC50 was 2.8 nM.

What about the IC50 [21] of the same molecule?
The IC50 was 13 nM.

And the IC50 [22]?
The IC50 was 410 nM.

What about the half-life [19] of the same molecule?
The half-life was 92 min.

For C[C@@]12OC(=O)[C@]1([C@@H](O)[C@@H]1C=CCCC1)NC(=O)[C@@H]2CCOS(C)(=O)=O, which IC50 [20] is on record?
The IC50 was 4.3 nM.

And the IC50 [21]?
The IC50 was 65 nM.

And the IC50 [22]?
Its IC50 is 870 nM.

And the Activity (Oryctolagus cuniculus [8])?
The Activity was “Active”.

And the half-life [19]?
Its half-life is 59 min.

Which IC50 [20] does the source give for CN(C)c1cccc2c(S(=O)(=O)OCC[C@H]3C(=O)N[C@@]4([C@@H](O)[C@@H]5C=CCCC5)C(=O)O[C@@]34C)cccc12 here?
Its IC50 is 3 nM.

What about the IC50 [21] of the same molecule?
Its IC50 is 12 nM.

What about the IC50 [22] of the same molecule?
Its IC50 is 90 nM.

And the half-life [19]?
The half-life was 179 min.

For Cc1ccc(S(=O)(=O)OCC[C@H]2C(=O)N[C@@]3([C@@H](O)[C@@H]4C=CCCC4)C(=O)O[C@@]23C)cc1, which IC50 [20] is on record?
The IC50 was 2.5 nM.

And the IC50 [21]?
Its IC50 is 9.9 nM.

And the IC50 [22]?
Its IC50 is 127 nM.

What about the Activity (Oryctolagus cuniculus [8]) of the same molecule?
Its Activity is “Active”.

And the half-life [19]?
Its half-life is 75 min.

Which IC50 [20] does the source give for C[C@@]12OC(=O)[C@]1([C@@H](O)[C@@H]1C=CCCC1)NC(=O)[C@@H]2CCF [FLUOROSALINOSPORAMIDE] here?
The IC50 was 9.2 nM.

And the Activity (Oryctolagus cuniculus [8])?
Its Activity is “Active”.

And the half-life [19]?
The half-life was 79 min.
